Bioassay records (PubChem)
This is a sample that favours compounds with a hit; in the whole collection about 1.9% have one here.
STEP block = blocks human striatal-enriched tyrosine phosphatase; P54829; recombinant STEP, OMFP fluorogenic substrate, fluorescence; inhibition, % at 20 µM; 0.25% of 360,000 active; AID 588621;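 active = inhibition at 20 µM, scaled per plate between control wells, above about 37%, limit read from the data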;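 also: 0% = DMSO with enzyme and substrate and 100% = substrate only without enzyme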
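Also added – OMFP at 25 µM · Test system – STEP tyrosine phosphatase · Technique – FITC-channel fluorescence of OMFP product · Schedule – 20 min at room temperature, dark · Evaluation – control-normalized % inhibition with plate pattern correction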
SUMO1 PPI mod = modulators of human SUMO1-mediated protein-protein interactions; SUMO1 binding to a labelled peptide, TR-FRET, 1 h; inhibition, % at 20 µM; 0.33% of 360,000 active; AID 602429; in the data active = inhibition above about 37%
Target sequence (P63165 whole entry, looked up): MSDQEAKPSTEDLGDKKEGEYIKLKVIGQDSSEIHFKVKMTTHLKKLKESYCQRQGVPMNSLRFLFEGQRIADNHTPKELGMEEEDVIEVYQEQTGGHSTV
LMPTP block = blocks human LMPTP phosphatase. P24666. recombinant LMPTP-A, OMFP fluorogenic substrate, fluorescence intensity. inhibition, % at 20 µM. 0.22% of 360,000 active;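 active = compounds that cut the enzyme signal by at least half of the control window in the single-dose screen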;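 also: plate controls were DMSO wells with enzyme plus substrate for no effect and substrate without enzyme for full effect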
Target sequence (P24666 whole entry, looked up): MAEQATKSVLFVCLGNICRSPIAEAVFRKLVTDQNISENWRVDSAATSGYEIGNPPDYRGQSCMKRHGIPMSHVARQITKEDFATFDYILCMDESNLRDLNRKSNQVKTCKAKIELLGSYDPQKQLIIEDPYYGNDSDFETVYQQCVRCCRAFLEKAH
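Material: LMPTP-A; amount: 0.625 nM enzyme; doses: single 20 µM dose; times: reaction 50 min, room temperature, dark; technique: fluorescence intensity of OMFP turnover product; benchmarks: no-enzyme and uninhibited controls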
DNMT1 inh = DNMT1 (human) enzyme inhibition; P26358; DNMT1 molecular beacon, Hinp1I cleavage, fluorescence; inhibition (reported as % activation of signal), % at 10 µM; 0.83% of 360,000 active; AID 588458; in the data active = inhibition above about 50%
Scp1 inh = Scp-1 (human) phosphatase inhibition; Q9GZU7; Recombinant Scp1, phosphopeptide, malachite green phosphate absorbance; inhibition, % at 20 µM; 0.88% of 340,000 active; AID 493091;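 active = inhibition above about 50% at 20 µM, limit read from the data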;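 also: plate controls were DMSO wells with enzyme for no effect and wells lacking enzyme for full effect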
Target sequence (Q9GZU7 76-261 limits assumed): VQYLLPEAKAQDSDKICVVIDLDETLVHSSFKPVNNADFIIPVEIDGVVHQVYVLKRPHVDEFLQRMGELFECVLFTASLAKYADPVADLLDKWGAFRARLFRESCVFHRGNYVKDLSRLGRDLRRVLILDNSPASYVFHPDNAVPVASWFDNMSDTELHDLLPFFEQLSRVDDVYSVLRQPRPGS
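Incubation: 45 min enzyme reaction at room temperature / System: truncated SCP-1 phosphatase (76-261aa) / Reagent: Phospho 17-mer peptide substrate / Buffer or medium: Acidic Tris acetate buffer with magnesium and detergent / Signal: absorbance at 630 nm / Doses: one concentration, 20 µM, with 1.0% DMSO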
UBC9 SUMO inh = inhibitors of human SUMOylation (UBC9). 0.36% of 290,000 active. HTRF SUMOylation assay, SAE1/SAE2 + UBC9, in vitro. inhibition, % at 35 µM. P63279; in the data active = inhibition above about 50%, passing the limit was not always enough
Target sequence (P63279 whole entry, looked up): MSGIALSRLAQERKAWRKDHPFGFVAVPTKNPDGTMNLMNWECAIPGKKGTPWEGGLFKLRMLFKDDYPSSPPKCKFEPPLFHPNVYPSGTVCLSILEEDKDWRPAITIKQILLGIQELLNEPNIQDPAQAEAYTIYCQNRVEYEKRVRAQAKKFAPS
Scp1 confirm = confirmation of human Scp-1 phosphatase inhibitors; shares compounds with Scp1 inh; recombinant SCP-1 catalytic domain, phosphate release, malachite green absorbance; inhibition, % at 20 µM; 61% of 2,500 active; AID 540281;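 also: plate controls were DMSO with enzyme for no effect and buffer wells lacking enzyme for full effect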
Scp-1 MG ctr = colorimetric interference in Scp-1 counter-screen. shares compounds with Scp1 inh. Colorimetric interference counterscreen, malachite green absorbance 630 nm. apparent inhibition (interference), % at 20 µM. 2,500 tested, under 10 active;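 also: compounds added after enzyme reaction finished so only phosphate colour detection is probed; plate controls were DMSO wells with completed Scp-1 reaction for no effect and substrate wells lacking enzyme for full effect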
Scp-1 Tm shift = binds human Scp-1, shifting its melting temperature; thermal shift relative to vanadate control, % at 40 µM; Recombinant SCP1, Sypro Orange thermal shift Tm; shares compounds with Scp1 inh; 25% of 1,500 active; AID 540329;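 active = substances whose mean melting-temperature shift, as a percentage of the reference inhibitor's shift, reaches about 5.3%, limit read from the data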;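 also: 0% = Tm of DMSO wells and 100% = Tm with sodium orthovanadate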
Numbers without * were called inactive; x = no result given.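 The calls were made as follows, unless noted: active = inhibition of at least 30% at 20 µM; inactive = the rest.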

SMILES	STEP block	SUMO1 PPI mod	LMPTP block	DNMT1 inh	Scp1 inh	UBC9 SUMO inh	Scp1 confirm	Scp-1 MG ctr	others
CC(C)Nc1nc(-c2ccccc2F)c2sc(-c3ccccc3)cc2n1	-1.0	-4.0	3.8	-9.2	x	x	x	x
CCN(CC(=O)NC1CCCCC1)S(=O)(=O)c1ccc(Cl)cc1	0.6	1.1	1.2	4.5	63.5*	15.2	-8.4	-6.2
CCN(CC(=O)Nc1ccccc1OC)C(=O)CSCC(=O)Nc1cccc(C)c1	1.6	7.9	-9.6	-2.4	-11.1	x	x	x
CO[C@@H]1CN(C)C(=O)c2cc(NC(=O)NC3CCCCC3)ccc2OC[C@@H](C)N(CC2CCOCC2)C[C@@H]1C	x	6.6	-1.7	x	x	x	x	x
Cc1ccc(Cl)cc1N(CC(=O)NC(C)c1ccccc1)S(C)(=O)=O (stereo not drawn)	-1.8	3.6	-1.7	0.9	-2.0	-1.5	x	x
Fc1ccc(CNc2nc(-c3ccccc3)nc3ccccc23)cc1	0.1	-3.6	36.8	-8.5	2.5	3.4	x	x
N#C/C(=C\c1c(N2CCOCC2)nc2ccccn2c1=O)S(=O)(=O)c1ccccc1	3.1	-10.9	0.5	4.3	53.8*	6.7	-2.7	-5.7
Cc1csc2nc3cc(C(N)=O)ccc3c(=O)n12	-3.2	-5.7	-1.3	5.7	-8.1	37.8	x	x
COc1ccccc1NC(=O)CSc1sc2c(O)cc(=O)[nH]c2c1C#N	8.2	13.1	21.9	9.7	77.3*	16.4	32.6*	-14.0	Scp-1 Tm shift=12.6*
COC(=O)c1nnn(-c2nonc2N)c1CSc1nnc(C)s1	-2.1	0.0	-1.1	-2.0	50.9*	2.0	5.4	-1.0
COc1cc2sc3ccc(C#Cc4ccccn4)cc3c(=O)c2cc1OC	10.4	32.4	41.8	-32.6	50.4*	x	5.4	-14.7
NC(=O)C[n+]1cccc(C(=O)Nc2ccccc2)c1	-1.9	0.7	-0.5	-0.5	90.2*	8.0	-5.9	-6.2
O=C(COc1ccccc1Cl)Nc1cccc(S(=O)(=O)NC2=NCCCCC2)c1	0.3	7.3	-1.3	0.4	1.4	x	x	x
CCC1(c2ccc(Cl)cc2)NC(=O)N(CC(=O)NC2CCCCCC2)C1=O (stereo not drawn)	0.4	-0.1	0.7	-2.4	-6.2	x	x	x
COc1cc2cnc(-c3ccccc3)c(-c3ccc(C(F)(F)F)cc3)c2cc1OC	-3.5	9.4	2.7	-5.0	18.1	x	x	x
Cc1ccc(S(=O)(=O)N=S(CCO)CCO)cc1	-3.7	-2.0	-1.1	1.1	-1.8	-2.3	x	x
COc1cccc(NC(=O)CN(C)C(=O)c2ccc3c(c2)C(=O)N(CCC(C)C)C3=O)c1	1.0	-21.0	1.0	-3.0	-8.6	x	x	x
O=C1CC(=O)Nc2cc(S(=O)(=O)Nc3cccc(C(F)(F)F)c3)ccc2N1	-2.4	6.7	-0.8	5.6	-4.7	10.4	-4.7	-7.3
COc1ccc(S(=O)(=O)NNC(=O)Cc2csc(C)n2)cc1[N+](=O)[O-]	6.3	-5.7	28.6	32.2	60.2*	x	64.2*	-6.2	Scp-1 Tm shift=-11.1
O=C(COC(=O)c1ccc(Cl)c(S(=O)(=O)N2CCCCC2)c1)NCc1ccco1	-3.0	7.8	1.4	10.6	71.2*	1.6	44.6*	-22.2	Scp-1 Tm shift=-10.3
Cc1c(N)c(C(C)(C)C)cc(C(C)(C)C)c1[N+](=O)[O-]	-2.8	2.6	2.2	9.8	-5.1	-28.6	x	x
O=C(CSc1ccc(-c2ccccc2)nn1)N1CCCc2ccccc21	2.2	0.5	1.4	1.7	58.3*	-6.8	0.5	-3.2
C=CC[N+](C)(C)CCCNC(=O)/C=N/O	0.0	-6.8	-9.3	-23.5	55.5*	16.3	-6.8	-9.0
CCCCCC(=O)NC(NC(=S)N1CCOCC1)C(Cl)(Cl)Cl (stereo not drawn)	2.0	2.9	-0.7	-2.4	2.0	15.8	x	x
Cc1ccc2cccc(OCC(=O)Nc3cccc(S(=O)(=O)N4CCCC4)c3)c2n1	4.4	3.1	2.0	-7.0	7.3	x	x	x
SMILES	STEP block	SUMO1 PPI mod	LMPTP block	DNMT1 inh	Scp1 inh	UBC9 SUMO inh	Scp1 confirm	Scp-1 MG ctr	others
Cn1cc(Br)c(C(=O)NC2CCCCCC2)n1	-1.5	1.0	-2.2	0.2	-1.8	19.4	x	x
COc1cccc(NC(=O)C2CCCCC2)c1	1.2	-1.1	0.0	2.4	69.6*	20.7	-0.1	-10.1
Cc1ccc2ncc(S(=O)(=O)c3ccccc3)c(N3CCCCC3C)c2c1 (stereo not drawn)	0.4	2.5	4.7	0.8	2.9	-19.6	x	x
CCOC(=O)c1ccc2c(c1)N(CC)C(=O)c1ccccc1S2	-0.3	6.0	0.8	2.1	83.1*	-14.8	12.7	-9.3
COC(=O)C1=C(C)N(Cc2ccccc2)C(=NCCc2ccccn2)N[C@H]1c1cccc(F)c1	-2.3	-0.1	-1.8	1.3	58.5*	9.9	-15.3	-15.6
COCCCn1c(C(=O)Nc2ccc3c(c2)OCO3)cc2c(=O)n3ccccc3nc21	0.1	1.1	-0.3	-1.0	-3.8	38.8	x	x
Cn1c(=O)c(=O)n(C)c2cc(S(=O)(=O)N3CCCC3C(=O)NCc3cccnc3)ccc21 (stereo not drawn)	1.9	5.3	-1.0	2.0	-9.0	3.1	-6.8	-6.0
Cc1cc(C)c2c(=O)[nH]c(SCC(=O)NCCc3ccccc3)nc2n1	-0.3	3.0	-2.2	1.2	67.5*	2.4	-12.0	-12.3
Cc1nc2cc(NC(=O)N3CCN(c4ccccn4)CC3)ccc2o1	-3.1	0.3	4.5	0.2	-7.7	6.2	x	x
Cc1ccc(NC(=O)c2ccc3nc[nH]c3c2)nc1	1.4	14.3	3.7	14.1	56.9*	16.8	43.7*	-4.9	Scp-1 Tm shift=-4.1
CCOC(=O)c1c(NC(=O)CSc2nnc(-c3c[nH]c4ccccc34)n2C)sc2c1CCCC2	0.3	1.1	3.1	-27.1	52.6*	-13.3	32.1*	15.4	Scp-1 Tm shift=3.0
CSCCC(C(=O)NC(C)(C)C)n1c(-c2ccc(C)cc2)nc2ccccc21 (stereo not drawn)	x	0.9	1.1	x	x	x	x	x
O=C(Cc1c(F)cccc1Cl)NCC(=O)OCc1ccccc1	1.3	1.0	-0.3	-8.1	-11.1	x	x	x
C=CCOc1c(Br)cc(/C=N/n2c(CC)n[nH]c2=S)cc1Br	1.6	4.2	0.8	13.3	71.6*	-0.7	-16.9	-16.4
